In ChEMBL document CHEMBL4130601, “Oxygenated N-Acyl Alanine Methyl Esters (NAMEs) from the Marine Bacterium Roseovarius tolerans EL-164” (2018) one finds MIC, inhibition and Activity data, which are given here for four compounds.

One test relates to Escherichia coli. As to the kind of experiment: Antibacterial activity against TolC-deficient Escherichia coli after 16 to 20 hrs by microdilution method. Format: functional. The procedure, abridged: (§1)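 Samples were serially diluted from 2 mg/mL stocks and the cells added. Growth was 16−20 h at the optimal temperature (30 or 37 °C). MIC was taken as the lowest concentration with no visible growth.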
Background: Broth dilution looks for growth in wells or tubes with falling amounts of substance.

Another test has as its system Micrococcus luteus. Description: Antibacterial activity against Micrococcus luteus DSM 1790 after 16 to 20 hrs by microdilution method. Format: functional. The procedure, abridged:
as §1

The test system of the next test is Bacillus subtilis. As to the kind of experiment: Antibacterial activity against Bacillus subtilis DSM 10 after 16 to 20 hrs by microdilution method. Format: functional. The gist of the method: as §1
A further test has as its system Staphylococcus carnosus. As to the kind of experiment: Antibacterial activity against Staphylococcus carnosus DSM 20501 after 16 to 20 hrs by microdilution method. Format: functional. The procedure, abridged:
as §1

In test [1] the test system is Pseudomonas putida. As to the kind of experiment: Inhibition of N-acyl-homoserinlactone-related quorum sensing activity in Pseudomonas putida F117 at 5 uM measured up to 5.5 hrs by fluorescence assay. The gist of the method:
(§2)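 The sensor strain P. putida F117 (pKRC12) was grown overnight in Luria−Bertani medium with gentamycin (20 μg/mL) at 30 °C, shaking at 160 rpm. Test samples were added at different concentrations.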

For test [2], the system named is Pseudomonas putida. As to the kind of experiment: Induction of N-acyl-homoserinlactone-related quorum sensing activity in Pseudomonas putida F117 measured up to 5.5 hrs by fluorescence assay. The procedure, abridged: as §2
For another test, the system named is Staphylococcus aureus. Description: Antibacterial activity against Staphylococcus aureus Newman after 16 to 20 hrs by microdilution method. Format: functional. The gist of the method: as §1
A further test deals with Mucor hiemalis. As to the kind of experiment: Antibacterial activity against Mucor hiemalis DSM 2656 after 16 to 20 hrs by microdilution method. Format: functional. The gist of the method:
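The fungus, in mid-log phase, was diluted to about 5 × 10⁵ to 5 × 10⁶ cfu/mL final in Myc medium (1% phytone peptone, 1% glucose, 50 mM HEPES, pH 7.0). Samples were serially diluted from 2 mg/mL stocks. Growth was 16−20 h at 30 or 37 °C. MIC was taken as the lowest concentration with no visible growth.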

The structures appear in SMILES notation. ≈ marks a conversion by molar mass, not a printed value. Calls of active or inactive are those of the source.

The term MIC denotes the smallest concentration in the dilution series that meets the test's criterion for growth inhibition. Read a high MIC as a need for much substance.

Take `CCCCCC/C=C\CCCCCC(=O)CC(=O)N[C@@H](C)C(=O)OC`: the MIC was determined as 16 µg/mL (≈ 45.3 µM) in the test with Escherichia coli, 16 µg/mL (≈ 45.3 µM) with Micrococcus luteus, 16 µg/mL (≈ 45.3 µM) against Bacillus subtilis and 8 µg/mL (≈ 22.6 µM) with Staphylococcus carnosus.
Consider `CCCCCC/C=C\CCCCCCCC(=O)N[C@@H](C)C(=O)OC`, for which the inhibition entry in the test with Pseudomonas putida [1] was “inactive”. The result in the test with Pseudomonas putida [2] was inactive.
Turning to `CCCCCC/C=C\CCCCCC(O)CC(=O)N[C@@H](C)C(=O)OC` (stereo partly specified), the MIC in the test with Escherichia coli came out at 16 µg/mL (≈ 45 µM); against Micrococcus luteus it was 8 µg/mL (≈ 22.5 µM); against Bacillus subtilis, 128 µg/mL (≈ 360 µM); with Staphylococcus carnosus it was 16 µg/mL (≈ 45 µM).
Regarding `COC(=O)[C@H](C)NC(=O)CCCCCCC/C=C\CCCCCCO`, the inhibition entry in the test with Pseudomonas putida [1] is “inactive”. Further, the MIC is 8 to 16 µg/mL (≈ 22.5 to 45 µM) against Escherichia coli, 32 to 64 µg/mL (≈ 90 to 180 µM) against Micrococcus luteus, 32 to 64 µg/mL (≈ 90 to 180 µM) against Staphylococcus aureus and 32 to 64 µg/mL (≈ 90 to 180 µM) against Mucor hiemalis. Moreover, in the test with Pseudomonas putida [2], the result was inactive.
